Reference: PMC10883021 (ACS Omega, 2024)
Read-outs that look alike come from different tables or passages of the source.

How the values were obtained:
[1] = tested on: HaCaT human keratinocyte cell line; experiment: MTT cell viability assay, HaCaT control cells; type: cell-based; settings: read-out: IC50 on HaCaT (human fibroblasts in text), 48 h
How it was run: (§1)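 Cells grown in DMEM with 10% FBS, 100 units/ml penicillin/streptomycin and 2 mM L-glutamine at 37 °C, 5% CO₂. 5 × 10³ cells/well were seeded and attached overnight, then given test compound at 0–200 μM for 48 h. MTT was added for 4 h at 37 °C and absorbance read at 570 nm. Viability was taken relative to untreated control cells. Mean ± SD from at least three independent experiments.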

[2] = tested on: T47D breast cancer cell line; experiment: MTT cell viability assay, T47D breast cancer cells; type: cell-based, human; settings: read-out: IC50 on T47D, 48 h
How it was run: as §1

[3] = tested on: MDA-MB-231 breast cancer cell line; experiment: MTT cell viability assay, MDA-MB-231 breast cancer cells; type: cell-based, human; settings: read-out: IC50 on MDA-MB-231
How it was run: as §1

[4] = tested on: MCF-7 breast cancer cells; settings: 0–100 μM; cited from earlier work
[5] = tested on: MDA-MB-231 breast cancer cells; settings: 0–100 μM; cited from earlier work

Molecule | IC50 ([1]; MTT, 0–200 μM) | IC50 ([2]; MTT, 0–200 μM) | IC50 ([3]; MTT, 48 h, 0–200 μM) | IC50 ([1]; Homo sapiens, HaCaT) | IC50 ([2]; Homo sapiens, T47D) | IC50 ([3]; Homo sapiens, MDA-MB-231, 48 h) | cytotoxic effect on MCF-7 [4] | cytotoxic effect on MDA-MB-231 [5]
coelonin [Compound 10] | 114 ± 7.65 µM | 44.4 ± 2.7 µM | 63.8 ± 10.3 µM |  |  |  |  | 
O=Cc1ccc(O)c(O)c1 [Compound 11, 3,4-dihydroxybenzaldehyde] |  |  |  | 115 ± 7.69 µM | 67.7 ± 5.9 µM | 67.2 ± 5.72 µM | did not show an anticancer effect | did not show an anticancer effect
COc1cc([C@@H]2c3cc4c(cc3[C@@H](O[C@@H]3O[C@@H]5CO[C@@H](C)O[C@H]5[C@H](O)[C@H]3O)[C@H]3COC(=O)[C@H]23)OCO4)cc(OC)c1O [etoposide, reference compound] |  |  |  | 4.86 ± 0.35 µM |  |  |  | 
